Measurements as given in ChEMBL document CHEMBL3232933, “Pyrazole-5-carboxamides, novel inhibitors of receptor for advanced glycation end products (RAGE)” (Eur J Med Chem, 2014).
Activity calls are given as the source filed them. The calls are words filed in the database; no cut-off is given here.

Tests used:
[1] = target: T1, Advanced glycosylation end product-specific receptor (Homo sapiens, UniProt Q15109); experiment: Inhibition of biotinylated human RAGE assessed as bound amyloid beta level at 20 uM after 60 mins by ELISA relative to control
T1 sequence (Q15109 whole entry): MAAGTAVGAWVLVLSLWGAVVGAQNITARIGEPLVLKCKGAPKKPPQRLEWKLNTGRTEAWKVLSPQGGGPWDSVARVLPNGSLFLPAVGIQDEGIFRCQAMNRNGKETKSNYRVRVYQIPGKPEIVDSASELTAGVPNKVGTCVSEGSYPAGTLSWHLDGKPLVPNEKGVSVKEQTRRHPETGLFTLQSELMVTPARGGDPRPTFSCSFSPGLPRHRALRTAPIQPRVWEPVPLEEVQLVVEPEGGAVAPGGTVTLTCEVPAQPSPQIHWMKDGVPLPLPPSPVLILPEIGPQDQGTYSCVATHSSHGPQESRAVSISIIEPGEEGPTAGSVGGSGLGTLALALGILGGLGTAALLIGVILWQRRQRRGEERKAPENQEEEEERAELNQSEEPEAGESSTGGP
How it was run: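 Biotinylated human RAGE (1 µg), Aβ1-42 oligomers (aged in PBS for 24 h at 4 °C) and compound at a single fixed level were co-incubated in TBS-T with 2.5% BSA on streptavidin plates for 60 min at ambient temperature. Bound Aβ was detected with HRP-4G8, TMB and A450. % inhibition is given as mean ± SD of duplicate experiments.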

[2] = Kinetic solubility of the compound in PBS at pH 7.4 by nephelometric analysis; type: physicochemical; conditions: read-out: Kinetic_solubility
How it was run: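 Kinetic solubility was measured on the HCl salt, added from a DMSO stock, in triplicate experiments.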

[3] = target: T1, Advanced glycosylation end product-specific receptor; experiment: Inhibition of biotinylated human RAGE assessed as bound amyloid beta level after 60 mins by ELISA
[4] = AUC in Sprague-Dawley rat at 2 mg/kg, iv; type: ADME, organism-based; parameters: dose 2 mg/kg, route intravenous; conditions: plasma
[5] = system: Mus musculus; experiment: Antialzheimer activity in ICR mouse injected with human amyloid beta (1 to 42) assessed as reduction of human amyloid beta (1 to 42) level in brain at 25 mg/kg, ip administered 20 mins prior to human amyloid beta (1 to 42) injection measured after 30 mins relative to control; type: functional; parameters: scale not given: the % may be the effect or the level left; conditions: route intraperitoneal
How it was run: (§1)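 Male ICR mice, 3 months old (25 g, n = 4), got one i.p. dose of 25 mg/kg or vehicle. After 20 min, human Aβ1-42 in PBS was injected into the tail vein and circulated for 30 min. Human Aβ was then measured in brain extracts and plasma. Values are means ± SD.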

[6] = system: Mus musculus; experiment: Antialzheimer activity in ICR mouse injected with human amyloid beta (1 to 42) assessed as increase in human amyloid beta (1 to 42) level in plasma at 25 mg/kg, ip administered 20 mins prior to human amyloid beta (1 to 42) injection measured after 30 mins relative to control; type: functional; conditions: route intraperitoneal; how it was run: as §1

Row | inhibition [1] | SMILES | other results
1 | 20.5% | CCN(CC)CCOc1ccc(NC(=O)c2cc(-c3ccc(OC)cc3)nn2C)cc1 | 
2 | 44.7% | CCCCOc1cc(OCCCN(CC)CC)ccc1NC(=O)c1cc(-c2ccc(Oc3ccc(Cl)cc3)cc2)nn1CC | 
3 |  | CCN(CC)CCOc1cccc(Nc2nc(-c3ccc(Cl)cc3)cc(-c3ccc(Cl)cc3)n2)c1.Cl | solubility kinetic [2]: 16.5 µM
4 | inactive | CCCCOc1cc(OCCCN(CC)CC)ccc1NC(=O)c1cc(-c2ccc(Oc3ccc(Cl)cc3)cc2)n[nH]1 | 
5 | 36.5% | CCCCOc1cc(OCCCN(CC)CC)ccc1NC(=O)c1cc(-c2ccc(Oc3ccc(OC)c(Cl)c3)cc2)nn1C | IC50 [3]: 5.3 µM
6 | 27% | CCN(CC)CCOc1ccc(NC(=O)c2cc(-c3ccc(Oc4ccc(Cl)cc4)cc3)nn2C)cc1 | 
7 | 45.7% | CCCCOc1cc(OCCCN(CC)CC)ccc1NC(=O)c1cc(-c2ccc(Oc3ccc(Cl)cc3)cc2)n(CCC)n1 | 
8 | 52.6% | CCCCOc1cc(OCCCN(CC)CC)ccc1NC(=O)c1cc(-c2ccc(Oc3ccccn3)cc2)nn1C | IC50 [3]: 18.9 µM
9 | 34.1% | CCCCOc1cc(OCCCN(CC)CC)ccc1NC(=O)c1cc(-c2ccc(Oc3ccc(OC)c(F)c3)cc2)nn1C | 
10 | 20.5% | CCN(CC)CCCOc1ccc(NC(=O)c2cc(-c3ccc(OC)cc3)nn2C)cc1 | 
11 | 77% | CCCCOc1cc(OCCCN(CC)CC)ccc1NC(=O)c1cc(-c2ccc(Oc3ccccc3)cc2)nn1C | IC50 [3]: 5.4 µM
12 | inactive | CCCCOc1cc(OCCCN(CC)CC)ccc1NC(=O)c1cc(-c2ccc(Oc3ccc(C(C)(C)C)cc3)cc2)nn1C | 
13 |  | CCN(CC)CCOc1cccc(Nc2nc(-c3ccc(Cl)cc3)cc(-c3ccc(Cl)cc3)n2)c1 | AUC [4]: 10600 ng·h/mL
14 | 44.6% | CCCCOc1cc(OCCCN(CC)CC)ccc1NC(=O)c1cc(-c2ccc(Oc3ccc(Cl)cc3)cc2)nn1CCC | 
15 | 76% | CCCCOc1cc(OCCCN(CC)CC)ccc1NC(=O)c1cc(-c2ccc(OC3CCCCC3)cc2)nn1C | IC50 [3]: 2.5 µM
16 | 74.2% | CCCCOc1cc(OCCCN(CC)CC)ccc1NC(=O)c1cc(-c2ccc(Oc3ccc(OC)cc3)cc2)nn1C | IC50 [3]: 7.8 µM

Row | inhibition [1] | SMILES | other results
17 | 33.8% | CCN(CC)CCCOc1ccc(NC(=O)c2cc(-c3ccc(Oc4ccc(Cl)cc4)cc3)nn2C)cc1 | 
18 | 49.7% | CCCCOc1cc(OCCCN(CC)CC)ccc1NC(=O)c1cc(-c2ccc(Oc3ccc(Cl)cc3)cc2)nn1C | 
19 | 32.4% | CCCCOc1cc(OCCCN(CC)CC)ccc1NC(=O)c1cc(-c2ccc(OC)cc2)nn1C | 
20 |  | CCCCOc1cc(OCCCN(CC)CC)ccc1NC(=O)c1cc(-c2ccc(Oc3ccc(F)cc3)cc2)nn1C [listing 1 of 2 here] | AUC [4]: 8560 ng·h/mL; Activity [5]: 37.86%; Activity [6]: 4.01%
21 | 32.1% | CCCCOc1cc(OCCCN(CC)CC)ccc1NC(=O)c1cc(-c2ccc(Oc3ccc(Cl)cc3)cc2)no1 | 
22 | 36% | CCCCOc1cc(OCCCN(CC)CC)ccc1NC(=O)c1cc(-c2ccc(Oc3ccc(Cl)cc3)cc2)n(CCCC)n1 | 
23 | 29.5% | CCCCOc1cc(OCCCN(CC)CC)ccc1NC(=O)c1cc(-c2ccc(Oc3ccccc3F)cc2)nn1C | 
24 | 37% | CCCCOc1cc(OCCCN(CC)CC)ccc1NC(=O)c1cc(-c2ccc(Oc3cccc(F)c3)cc2)nn1C | 
25 | inactive | CCCCOc1cc(OCCCN(CC)CC)ccc1NC(=O)c1cc(-c2ccc(Oc3ccc(Cl)cc3)cc2)nn1CCCC | 
26 | 41.4% | CCCCn1nc(-c2ccc(Oc3ccc(Cl)cc3)cc2)cc1C(=O)Nc1ccc(OCCCN(CC)CC)cc1 | 
27 | 83.1% | CCCCOc1cc(OCCCN(CC)CC)ccc1NC(=O)c1cc(-c2ccc(Oc3ccc(C(F)(F)F)cc3)cc2)nn1C | IC50 [3]: 1.9 µM
28 | inactive | CCCCOc1cc(OCCCN(CC)CC)ccc1NC(=O)c1cc(-c2ccc(OC)cc2)n[nH]1 | 
29 | 19.9% | CCCCOc1cc(OCCCN(CC)CC)ccc1NC(=O)c1cc(-c2ccc(Oc3ccc(F)c(F)c3)cc2)nn1C | 
30 |  | CCCCOc1cc(OCCCN(CC)CC)ccc1NC(=O)c1cc(-c2ccc(Oc3ccc(F)cc3)cc2)nn1C.Cl | solubility kinetic [2]: 80.3 µM
31 | 79.3% | CCCCOc1cc(OCCCN(CC)CC)ccc1NC(=O)c1cc(-c2ccc(Oc3ccc(F)cc3)cc2)nn1C [listing 2 of 2 here] | 
